Data taken from the RNAGym collection of RNA variant scans (doi:10.1101/gad.245936.114).
This sample holds only a part of the variants without activity.

B1: tRNA (parent)
chain: CUCUCGGUAGCCAAGUUGGUUUAAGGCGCAAGACUUUAAUUUAUCACUACGAAAUCUUGAGAUCGGGCGUUCGACUCGCCCCCGGGAGAUUUUUUCCUCGAGCAA

Variants of: B1
Test: nonsense suppression (GFP-seq) (ratio to wild type); higher = more function; SUP4oc tRNA, yeast GFP reporter sort-seq
Outline: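 Yeast were grown in raffinose/galactose medium with 80 mg/L adenine, each strain bearing a genome-integrated ochre-suppressor tRNA variant from a ~3% random-mutation library, a galactose-driven GFP ochre reporter, and RFP. After sorting into GFP/RFP bins, every bin was sequenced on an Illumina platform at phred ≥30. The GFPSEQ value, a measure of nonsense suppression, is the weighted bin median GFP/RFP relative to the unmutated parent tRNA, using each variant's estimated cell share per bin as the weight. Only variants with ≥100 reads and ≥30 cells were included.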

| Variant | nonsense suppression |
| --- | --- |
| G7C U22C G26A | ≤ 0.026 |
| A9G G28A G61A | 1.24 |
| G7U C56U | ≤ 0.026 |
| A9C G85U | 0.04 |
| U8A U16G | 0.0647 |
| G7U A30G | ≤ 0.026 |
| G7C A60U G61A C82G | 0.0263 |
| G7A G25U | ≤ 0.026 |
| C5U G19C U35A A89G | ≤ 0.026 |
| C5U U22C U57C A74C | ≤ 0.026 |
| U8C U16A A30C A54C | ≤ 0.026 |
| A9G C75A | 0.762 |
| A9G C75U | 1.17 |
| A9G U17C | 0.113 |
| A9G U17A | 0.92 |
| G7U A9U A31U | ≤ 0.026 |
| C5U U76A C79A | ≤ 0.026 |
| A9G C11U G61C | ≤ 0.026 |
| C5U U55G C68A A74U | ≤ 0.026 |
| A9C A23G | 0.0661 |
| G7U C79A G85U G86U G88U | ≤ 0.026 |
| C5U U55C G88A | ≤ 0.026 |
| U8C U21A | ≤ 0.026 |
| U8C U21G | 0.0903 |

| Variant | nonsense suppression |
| --- | --- |
| A9G A24G | 0.0517 |
| U8A A23G C80G G84C | ≤ 0.026 |
| G7C G73U | ≤ 0.026 |
| G7U C82A | 1.02 |
| A9G A23G U70G A89G | ≤ 0.026 |
| G6A G78A | 0.037 |
| G6A A24U | 0.0308 |
| G6A A24G | 0.0293 |
| G7U U58G C80G | ≤ 0.026 |
| A9C U20A | 0.183 |
| C5U G69A | ≤ 0.026 |
| A9C A13G U55A G73U | ≤ 0.026 |
| U8A A13G | ≤ 0.026 |
| G7A C81G | ≤ 0.026 |
| G6A C81U | 0.0651 |
| G7U C27U U35A A74C | ≤ 0.026 |
| A9C G69A | ≤ 0.026 |
| G6C C34G A54U | ≤ 0.026 |
| A9C U21C A24U U63A G69U | ≤ 0.026 |
| G7C U55C | 0.0823 |
| G7U G85U | ≤ 0.026 |
| U8A G32A | ≤ 0.026 |
| A9C A54U | 1.21 |
| U8C C80G | ≤ 0.026 |

| Variant | nonsense suppression |
| --- | --- |
| U8A C27G A54G C79U | ≤ 0.026 |
| U8C A31C A54U G85A G88A | ≤ 0.026 |
| G7C U76C | ≤ 0.026 |
| G6A C79U G88C | ≤ 0.026 |
| G7C U35G A62C | ≤ 0.026 |
| G7C A9U | 0.0428 |
| G7U U22A | ≤ 0.026 |
| G6C U35G | ≤ 0.026 |
| G7A G59A U71G G73A G84A G85U | ≤ 0.026 |
| G7A A24C | 0.123 |
| U8G A13G G61C C68G C82G | ≤ 0.026 |
| G7A A24U C75U G78C | ≤ 0.026 |
| A9C A13G | 0.0462 |
| A9C A13C | 1.15 |
| U8A U55G C81G | ≤ 0.026 |
| G7A U17C A24G G32U U71C A87U | ≤ 0.026 |
| U8G G25U A54U U70G G73C | ≤ 0.026 |
| U8A A60C G73U A87C | ≤ 0.026 |
| U8A G25C | ≤ 0.026 |
| U8A G25A | ≤ 0.026 |
| A9G G61A A87G | 0.188 |
| C5U U20C | ≤ 0.026 |
| G6A A62U | ≤ 0.026 |
| G6A C29G A62C C75G | ≤ 0.026 |

| Variant | nonsense suppression |
| --- | --- |
| U8A A14G | 0.18 |
| G7A C34U | ≤ 0.026 |
| U8G C27U | ≤ 0.026 |
| G7C A31C G32C | ≤ 0.026 |
| G7C U21G | 0.0521 |
| G7A G26U | ≤ 0.026 |
| A9G C29U | 0.2 |
| G6C U71A | ≤ 0.026 |
| U8A U57G C82A | ≤ 0.026 |
| U8G A60G | ≤ 0.026 |
| G7A U76C G88U | ≤ 0.026 |
| A9G G61U C75G | 1.12 |
| A9G C81U | 0.028 |
| G7A G18U | ≤ 0.026 |
| C5U G6A C11A G25A | ≤ 0.026 |
| A9C G18A A31C A54C A62U G69C G88C | ≤ 0.026 |
| G6U U63C | ≤ 0.026 |
| G6A U63G C81U | ≤ 0.026 |
| G7U U8C | ≤ 0.026 |
| U8A G19C A60G | ≤ 0.026 |
| A9G U22A U35G | ≤ 0.026 |
| G6C C77G | ≤ 0.026 |
| A9G A60C | ≤ 0.026 |
| A9G A60G | 0.222 |

| Variant | nonsense suppression |
| --- | --- |
| A9C U63G | 0.0362 |
| A9C U63C | 0.202 |
| U8C G84U | ≤ 0.026 |
| A9G G15C | 0.173 |
| A9G G15U | 0.0374 |
| U8C U70G A74C G84C | 0.0541 |
| A9G G61A G85A | 0.303 |
| G6U U63G U71C G85U A89C | ≤ 0.026 |
| A9C U76C | 0.929 |
| A9G G10U C80U A87C | ≤ 0.026 |
| A9G G61U | 1.1 |
| A9G G61C | 1.06 |
| G6U C83G | 0.923 |
| C5U G10A A13G G73A C75A G86C | ≤ 0.026 |
| U8G A13C G28C C64U U70A C72U G84U | ≤ 0.026 |
| G7A U55A | ≤ 0.026 |
| G6U U20A C83G | 0.186 |
| G7U U21G A23U C79G | ≤ 0.026 |
| U8C G85U | 0.0537 |
| G7A U35G G59A | ≤ 0.026 |
| U8G U17G G69U C80G | ≤ 0.026 |
| A9C U20G U21G G86A | ≤ 0.026 |
| A9G G84U | 0.0539 |
| A9G G84A | 0.0699 |

| Variant | nonsense suppression |
| --- | --- |
| G7U A87U | ≤ 0.026 |
| U8A G26C A31U U55A U71A | ≤ 0.026 |
| A9G A14G | 0.0311 |
| U8C G18U U22A U35G U71A C80G | ≤ 0.026 |
| G7C C29G | ≤ 0.026 |
| U8C G28C | 0.0327 |
| U8G G67C G85C | ≤ 0.026 |
| U8C A31G | 0.0327 |
| U8C G65A C72U | ≤ 0.026 |
| G7A A60G | 0.053 |
| U8A A9G | 0.0277 |
| G6C U16A C56G U57C U58C U71C | ≤ 0.026 |
| G7A G10U U20A U35G U57G U63C | ≤ 0.026 |
| G6U A9U | 0.0343 |
| U8C A9U C34G C68U | ≤ 0.026 |
| G6U C81A | ≤ 0.026 |
| U8A A9G U58A C72G C79A | ≤ 0.026 |
| A9G U22A | 0.212 |
| A9G U22G | 0.254 |
| A9G U22C | 0.323 |
| U8C A54C | 0.0833 |
| G7A A54C G67U | ≤ 0.026 |
| G7A U70A A89C | ≤ 0.026 |
| U8G G15C | ≤ 0.026 |

| Variant | nonsense suppression |
| --- | --- |
| G6A U55C | 0.262 |
| G6A U55G | ≤ 0.026 |
| G6A U55A | ≤ 0.026 |
| C5U U21A | ≤ 0.026 |
| G6A G7U A54C | ≤ 0.026 |
| A9C G73A | 0.215 |
| C5U G26C G65C U76A | ≤ 0.026 |
| G7U U21A G78A C79A | ≤ 0.026 |
| G6U C80U | ≤ 0.026 |
| G6A A24G C27A C29G | ≤ 0.026 |
| A9C U21A A31G U71C | ≤ 0.026 |
| A9G G10A | 0.0344 |
| A9G G10U | 0.0476 |
| G7U A54C | 0.0394 |
| A9G A33C G66U | ≤ 0.026 |
| A9G A14C A54G | ≤ 0.026 |
| G7A G86U | ≤ 0.026 |
| G7C G10A C68G | ≤ 0.026 |
| U8G G73C | ≤ 0.026 |
| G6A A31C A60C C72A G86A | ≤ 0.026 |
| A9G C27G | ≤ 0.026 |
| A9G C27U | 0.0421 |
| U8C U35G U71A | ≤ 0.026 |
